Tests used:
MCF7 [1] = experiment: Cytotoxicity against human MCF7 cells after 72 hrs by MTT assay; format: functional; conditions: MCF7, 72 h
Outline: (§1)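 MTT read-out after 72 h exposure at 37 °C in humidified 5% CO2, with five concentrations between 0.01 and 100. GI50 is 50% growth reduction versus untreated controls, TGI is complete growth inhibition, and LC50 is the concentration killing 50% of cells. Minimum three independent experiments.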

CCRF-CEM = experiment: Cytotoxicity against human CCRF-CEM cells after 72 hrs by MTT assay; format: functional; conditions: for CC50: read-out: LC50 (the source's name); outline: as §1
[2] = Cytotoxicity against human HTB-54 cells after 72 hrs by MTT assay; format: functional; conditions: HTB-54, 72 h; for CC50: read-out: LC50 (the source's name); outline: as §1
[3] = Cytotoxicity against human 184B5 cells after 72 hrs by MTT assay; format: cell-based; conditions: for GI50 at 72 h: 184B5 cells; for LC50 / TGI: 184b5, 72 h; outline: as §1
HT-29 = experiment: Cytotoxicity against human HT-29 cells after 72 hrs by MTT assay; format: functional; conditions: HT-29, 72 h; for CC50: read-out: LC50 (the source's name); outline: as §1
MCF7 [4] = experiment: Selectivity ratio of GI50 for human 184B5 cells to GI50 for human MCF7 cells
Outline: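 Selectivity ratio is GI50 on non-tumoral 184B5 mammary cells divided by GI50 on MCF-7. Both come from the 72 h MTT assay. Ratio 3–6 means moderate selectivity, >6 high, and otherwise non-selective.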

MCF7 [5] = experiment: Induction of apoptosis in human MCF7 cells assessed as cell death at 5 uM after 24 hrs by TUNEL analysis (reference value: 9.28 +/- 1.71%); format: functional
MCF7 [6] = experiment: Induction of apoptosis in human MCF7 cells assessed as cell death at 10 uM after 12 hrs by TUNEL analysis (reference value: 6.02 +/- 0.85%); format: functional
MCF7 [7] = experiment: Induction of apoptosis in human MCF7 cells assessed as cell death at 10 uM after 24 hrs by TUNEL analysis (reference value: 9.82 +/- 2.62%); format: functional
MCF7 [8] = experiment: Induction of apoptosis in human MCF7 cells assessed as cell death at 20 uM after 24 hrs by TUNEL analysis (reference value: 9.56 +/- 1.38%); format: functional
MCF7 [9] = experiment: Cell cycle arrest in human MCF7 cells assessed as accumulation at G0/G1 phase at 15 uM after 12 hrs by propidium iodide staining-based flow cytometric analysis (reference value: 57.34 +/- 1.64%); format: functional
MCF7 [10] = experiment: Cell cycle arrest in human MCF7 cells assessed as accumulation at subG1 phase at 15 uM after 12 hrs by propidium iodide staining-based flow cytometric analysis (reference value: 2.17 +/- 0.24%); format: functional
MCF7 [11] = experiment: Cell cycle arrest in human MCF7 cells assessed as accumulation at S phase at 15 uM after 24 hrs by propidium iodide staining-based flow cytometric analysis (reference value: 12.39 +/- 1.54%); format: functional
MCF7 [12] = experiment: Induction of apoptosis in human MCF7 cells assessed as cell death at 10 uM after 48 hrs by TUNEL analysis (reference value: 4.23 +/- 1.99%); format: functional
MCF7 [13] = experiment: Cell cycle arrest in human MCF7 cells assessed as accumulation at G2/M phase at 15 uM after 12 hrs by propidium iodide staining-based flow cytometric analysis (reference value: 22.11 +/- 3.86%); format: functional
MCF7 [14] = experiment: Cell cycle arrest in human MCF7 cells assessed as accumulation at subG1 phase at 15 uM after 4 hrs by propidium iodide staining-based flow cytometric analysis (reference value: 5.90 +/- 1.36%); format: functional
[15] = Permeability of the compound across human Caco2 cells; format: ADME, cell-based; conditions: Caco-2, read-out: permeability
MCF7 [16] = experiment: Cell cycle arrest in human MCF7 cells assessed as accumulation at G2/M phase at 15 uM after 24 hrs by propidium iodide staining-based flow cytometric analysis (reference value: 32.37 +/- 7.73%); format: functional
[17] = Cytotoxicity against human BEAS2B cells after 72 hrs by MTT assay; format: cell-based, BEAS-2B; conditions: for GI50 at 72 h: BEAS2B cells; for LC50 / TGI: beas-2b, 72 h; outline: as §1
MCF7 [18] = experiment: Cell cycle arrest in human MCF7 cells assessed as accumulation at G2/M phase at 15 uM after 4 hrs by propidium iodide staining-based flow cytometric analysis (reference value: 21.60 +/- 5.37%); format: functional
MCF7 [19] = experiment: Cell cycle arrest in human MCF7 cells assessed as accumulation at S phase at 15 uM after 12 hrs by propidium iodide staining-based flow cytometric analysis (reference value: 17.07 +/- 4.00%); format: functional
MCF7 [20] = experiment: Cell cycle arrest in human MCF7 cells assessed as accumulation at subG1 phase at 15 uM after 24 hrs by propidium iodide staining-based flow cytometric analysis (reference value: 2.93 +/- 0.54%); format: functional
MCF7 [21] = experiment: Induction of apoptosis in human MCF7 cells assessed as cell death at 15 uM after 24 hrs by TUNEL analysis (reference value: 5.13 +/- 4.32%); format: functional
MCF7 [22] = experiment: Cell cycle arrest in human MCF7 cells assessed as accumulation at G0/G1 phase at 15 uM after 4 hrs by propidium iodide staining-based flow cytometric analysis (reference value: 49.38 +/- 4.74%); format: functional
MCF7 [23] = experiment: Cell cycle arrest in human MCF7 cells assessed as accumulation at G0/G1 phase at 15 uM after 24 hrs by propidium iodide staining-based flow cytometric analysis (reference value: 51.83 +/- 5.64%); format: functional
MCF7 [24] = experiment: Induction of apoptosis in human MCF7 cells assessed as cell death at 1 uM after 24 hrs by TUNEL analysis (reference value: 6.12 +/- 1.61%); format: functional
MCF7 [25] = experiment: Cell cycle arrest in human MCF7 cells assessed as accumulation at S phase at 15 uM after 4 hrs by propidium iodide staining-based flow cytometric analysis (reference value: 19.09 +/- 4.54%); format: functional
MCF7 [26] = experiment: Induction of apoptosis in human MCF7 cells assessed as cell death at 10 uM after 4 hrs by TUNEL analysis (reference value: 5.85 +/- 5.21%); format: functional

Row | Structure (SMILES) | GI50 (MCF7 [1]) [µM] | LC50 (MCF7 [1]) [µM] | TGI (MCF7 [1]) [µM] | GI50 (CCRF-CEM) [µM] | TGI (CCRF-CEM) [µM] | CC50 (CCRF-CEM) [µM] | GI50 [2] [µM] | TGI [2] [µM] | CC50 [2] [µM] | GI50 at 72 h [3] [µM] | LC50 [3] [µM] | TGI [3] [µM] | GI50 (HT-29) [µM] | TGI (HT-29) [µM] | CC50 (HT-29) [µM] | RatioGI50 (MCF7 [4]) | Activity (MCF7 [5]) [%] | Activity (MCF7 [6]) [%] | Activity (MCF7 [7]) [%] | Activity (MCF7 [8]) [%] | other results
1 | C[Se]c1nc([Se]C)c2ccccc2n1 | 5.97 | > 100 | 50.7 | 31.2 | 54.9 | 78.5 | 26.6 | 84.2 | > 100 | 71.5 | > 100 | > 100 | 7.46 | 33.8 | 76.8 | 12 |  |  |  |  | 
2 | CCCCC[Se]c1nc(NCc2ccccc2)c2ccccc2n1 | 0.05 | 99.4 | 47.1 | 34.5 | 72.5 | > 100 | 37.7 | 81.1 | > 100 | 70.9 | > 100 | > 100 | 72.7 | > 100 | > 100 | 1418 | 14.37 | 13.39 | 30.13 | 30.95 | Activity (MCF7 [9]): 55.3%; Activity (MCF7 [10]): 2.13%; Activity (MCF7 [11]): 12.2%; Activity (MCF7 [12]): 14.91%; Activity (MCF7 [13]): 25.83%; Activity (MCF7 [14]): 4.42%; Papp [15]: 5.6 ×10⁻⁶ cm/s; Activity (MCF7 [16]): 34.79%; GI50 at 72 h [17]: 44.1 µM; LC50 [17]: > 100 µM; TGI [17]: > 100 µM; Activity (MCF7 [18]): 28.5%; Activity (MCF7 [19]): 17.01%; Activity (MCF7 [20]): 3.28%; Activity (MCF7 [21]): 24.88%; Activity (MCF7 [22]): 46.24%; Activity (MCF7 [23]): 46.97%; Activity (MCF7 [24]): 3.84%; Activity (MCF7 [25]): 16.66%; Activity (MCF7 [26]): 8.11%
3 | CSc1ccc(CNc2nc(SC)nc3ncccc23)cc1 | 0.05 | 9.13 | 4.37 | 5.35 | 16.8 | 59 | 3.28 | 14.8 | 63.6 | 0.19 | 5.64 | 1.14 | 4.32 | 7.03 | 8.75 |  | 13.7 | 11.51 | 25.95 | 22.63 | Activity (MCF7 [9]): 55.42%; Activity (MCF7 [10]): 2.24%; Activity (MCF7 [11]): 11.04%; Activity (MCF7 [12]): 11.66%; Activity (MCF7 [13]): 22.99%; Activity (MCF7 [14]): 3.88%; Papp [15]: 4.4 ×10⁻⁶ cm/s; Activity (MCF7 [16]): 30.2%; GI50 at 72 h [17]: 0.6 µM; LC50 [17]: 8.47 µM; TGI [17]: 3.77 µM; Activity (MCF7 [18]): 23.88%; Activity (MCF7 [19]): 19.35%; Activity (MCF7 [20]): 2.97%; Activity (MCF7 [21]): 23.95%; Activity (MCF7 [22]): 50.42%; Activity (MCF7 [23]): 52.91%; Activity (MCF7 [24]): 3.4%; Activity (MCF7 [25]): 18.02%; Activity (MCF7 [26]): 5.26%
4 | CCCCCSc1nc(O)c2ccccc2n1 | 7.82 | > 100 | 81.4 | 52.1 | 86 | > 100 | 30.4 | > 100 | > 100 | > 100 | > 100 | > 100 | 74.6 | > 100 | > 100 | >12 |  |  |  |  | GI50 at 72 h [17]: 51.4 µM; LC50 [17]: > 100 µM; TGI [17]: > 100 µM
5 | CC[C@@]1(O)C(=O)OCc2c1cc1n(c2=O)Cc2cc3ccccc3nc2-1 [CAMPTOTHECIN] |  |  |  |  |  |  |  |  |  |  |  |  |  |  |  |  | 13.42 | 11.36 | 18.67 | 17.59 | Activity (MCF7 [9]): 59.5%; Activity (MCF7 [10]): 3.06%; Activity (MCF7 [11]): 15.27%; Activity (MCF7 [12]): 46.12%; Activity (MCF7 [13]): 20.21%; Activity (MCF7 [14]): 5.39%; Activity (MCF7 [16]): 20.25%; Activity (MCF7 [18]): 23.38%; Activity (MCF7 [19]): 16.24%; Activity (MCF7 [20]): 3.05%; Activity (MCF7 [21]): 21.21%; Activity (MCF7 [22]): 47.24%; Activity (MCF7 [23]): 58.52%; Activity (MCF7 [24]): 17.42%; Activity (MCF7 [25]): 18.36%; Activity (MCF7 [26]): 6.71%
